# Source: PubChem BioAssay (Sanford-Burnham Center for Chemical Genomics)
# Compounds with a hit are over-represented: about 3.3% of the library has one in this group of screens.
# SENP8 block-1: SENP8 protease inhibitors, primary screen, biochemical, luminescence. Sentrin-specific protease 8 (Homo sapiens), Q96LD8. purified SENP8, Z-RLRGG-aminoluciferin cleavage. inhibition, % at 10 µM. actives 1.2% (n = 330,000). AID 2540, 2010; in the data active = inhibition above about 50%
# Target sequence (Q96LD8 whole entry, looked up): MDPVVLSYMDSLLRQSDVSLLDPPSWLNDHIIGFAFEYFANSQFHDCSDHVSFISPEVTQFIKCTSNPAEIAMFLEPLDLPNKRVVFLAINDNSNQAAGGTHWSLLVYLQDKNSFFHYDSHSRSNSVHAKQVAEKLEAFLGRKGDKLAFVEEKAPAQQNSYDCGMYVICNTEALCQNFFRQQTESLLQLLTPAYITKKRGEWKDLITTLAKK
# SENP8 block-2: human SENP8 protease inhibitors, primary screen, biochemical, fluorescence, Nedd8 protein substrate, uHTS. AID 602440, 2012. actives 0.64% (n = 360,000). recombinant SENP8. inhibition, % at 20 µM. Sentrin-specific protease 8 (Homo sapiens), Q96LD8; in the data active = inhibition mostly above about 40%, no sharp cut-off; inactive = mostly below about 27%
# SENP7 block: SENP7 protease inhibitors, primary screen, biochemical, luminescence, uHTS | recombinant SENP7, Z-RLRGG-aminoluciferin luminescence, 40 min | Sentrin-specific protease 7 (Homo sapiens), Q9BQF6 | inhibition, % at 5 µM | actives 1.5% (n = 330,000);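 active = inhibition above about 50% at the single test dose, limit read from the data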;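 note: plate controls were DMSO with enzyme for no effect and no enzyme buffer wells for full effect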
# Target sequence (Q9BQF6 706-1050 limits assumed): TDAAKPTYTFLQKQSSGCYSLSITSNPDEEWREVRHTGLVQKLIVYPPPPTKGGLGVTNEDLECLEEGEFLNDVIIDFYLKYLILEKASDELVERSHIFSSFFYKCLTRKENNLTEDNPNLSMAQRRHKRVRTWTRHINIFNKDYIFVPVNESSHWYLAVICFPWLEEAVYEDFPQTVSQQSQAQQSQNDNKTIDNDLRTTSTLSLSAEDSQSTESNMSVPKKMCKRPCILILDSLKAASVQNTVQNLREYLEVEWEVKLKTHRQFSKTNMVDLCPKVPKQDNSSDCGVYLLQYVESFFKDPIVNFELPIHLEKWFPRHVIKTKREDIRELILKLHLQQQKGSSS
# SENP1 inh: human SENP1 catalytic domain inhibitors, primary screen, biochemical, FRET, uHTS; inhibition, % at 10 µM; actives 0.21% (n = 360,000); Sentrin-specific protease 1 (Homo sapiens), Q9P0U3; recombinant SENP1 catalytic domain, CyPet-SUMO1-YPet FRET cleavage; AID 624204, 2012;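 active = inhibition at least 30% at 10 µM, raw YFP signal under a set limit, fluorescence ratio 0.5 to 1.5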;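 note: 0% = enzyme with DMSO and 100% = no enzyme wells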
#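 Test system: recombinant human SENP1 catalytic domain, His6-tagged / Medium: pH 8 Tris buffer with EDTA, NaCl, BME, BSA, NP40, catalase / Also added: SUMO1 FRET substrate flanked by Cypet and Ypet, 25 nM / Times: 50 min reaction at room temperature / Signal: FRET, CFP and YFP emission / Control set: no-enzyme low control and enzyme-plus-DMSO high control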
# SENP6 inh: SENP6 protease inhibitors, primary screen, biochemical, luminescence, uHTS. Recombinant SENP6 catalytic domain, aminoluciferin luminescence. Sentrin-specific protease 6 (Homo sapiens), Q9GZR1. inhibition, % at 10 µM. actives 1.8% (n = 330,000). AID 2599, 2010;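 active = inhibition above about 50% at the single tested dose, limit read from the data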;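 note: plate controls were DMSO wells with enzyme for no effect and DMSO wells lacking enzyme for full effect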
# NRP1-CendR mod: modulators of CendR peptide binding to NRP-1, primary screen, biochemical, fluorescence polarization, uHTS | inhibition, % at 25 µM | Neuropilin-1 (Homo sapiens), O14786 | FAM-RPARPAR peptide binding to NRP-1 | AID 602438, 2012 | actives 0.85% (n = 360,000);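 active = inhibition or corrected inhibition above about 18%, plus a signal ratio from 0.5 to 1.5, limit read from the data, passing the limit was not always enough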
# SENP8 inh conf: human SENP8 protease inhibitors, confirmation, biochemical, Nedd8 protein substrate, single concentration. actives 15% (n = 1,400). AID 624319, 2012. inhibition, % at 25 µM. purified SENP8, Nedd8-AMC/pro-Nedd8 cleavage fluorescence, 30 min. shares compounds with SENP8 block-2; in the data active = inhibition mostly above about 39%, no sharp cut-off; inactive = mostly below about 34%
# An asterisk follows results filed as active; . = no result shown.
SMILES,SENP8 block-1,SENP8 block-2,SENP7 block,SENP1 inh,SENP6 inh,NRP1-CendR mod,SENP8 inh conf
O=c1cc(-c2cccc([N+](=O)[O-])c2)[nH][nH]1,1.2,42.9*,11.1,3.7,4.6,-2.9,-1.1
Cc1ccc(-n2nc3ccc(NC(=O)c4ccco4)cc3n2)cc1,-4.1,-497.5,-2.3,-31.6,1.2,3.2,.
CCOc1cc(C(c2c(C)[nH][nH]c2=O)c2c(C)[nH][nH]c2=O)ccc1OS(=O)(=O)c1ccccc1,-6.8,44.4*,-7.4,2.4,11.3,4.7,46.7*
O=[N+]([O-])c1ccc(N2CCN(c3nc(-c4ccc(Cl)cc4)cs3)CC2)cc1,-6.9,42.8*,5.9,1.2,-11.8,-1.9,-8.6
Nc1ncnc2c1ncn2[C@@H]1O[C@H](C(=O)N[C@H](CO)Cc2ccc(O)cc2)[C@@H](O)[C@H]1O,.,22.3,.,-2.6,.,3.3,.
Cc1occc1C(=O)Nc1ccccc1NC(=O)c1ccoc1C,3.7,5.9,8.3,0.7,-6.4,-74.4,.
CCOC(=O)c1cc(NC(=O)COC)ccc1O,-7.0,.,0.9,.,-17.4,.,.
CCN(CC)S(=O)(=O)c1ccc(N/N=C/c2ccccc2OCC(=O)O)c([N+](=O)[O-])c1,5.8,51.1*,4.2,5.0,2.8,7.5,25.3
Cc1nc(CS(=O)(=O)c2ccccn2)sc1C(=O)NNC(=O)c1c(F)cccc1Cl,-0.4,42.4*,6.7,1.9,0.6,2.4,13.7
Cc1ccc(Sc2ccc(/C=N/O)cc2[N+](=O)[O-])cc1,-13.2,41.9*,3.6,3.8,7.2,-2.9,17.1
CCCCOCCOC(=O)C1OC1(C)c1ccccc1 (configuration not stated),.,-0.2,.,0.8,.,6.7,.
CCOC(=O)c1c(N/C=C(\C#N)c2nc(-c3ccc(OC(C)=O)cc3)cs2)sc2c1CCC2,.,18.3,.,-20.6,.,11.8,.
O=C(c1ccccc1)c1ccccc1,-4.5,61.2*,1.4,3.2,-0.4,-0.5,6.8
Cc1ccccc1CN1C[C@H]2CON(C)[C@H]2C[C@H]1c1cccc(Br)c1,.,4.2,.,1.8,.,-6.9,.
COc1ccc(NC(=O)COC(=O)CC2CC3CCC2C3)c([N+](=O)[O-])c1 (configuration not stated),-6.4,40.4*,-1.4,6.4,1.4,4.9,23.2
CN(C1=NS(=O)(=O)N=C(N(C)c2ccccc2)O1)c1ccccc1,.,-2.8,.,1.3,.,5.1,.
COC(=O)CCCC1=CC2=C(c3ccccc3)C(=O)C(C)(OC(=O)C3CCCC3)C(=O)C2=CN1CCCCO (configuration not stated),-1.5,47.7*,6.5,-23.5,5.1,19.8,66.5*
Cc1ccc2c(=O)n3c(nc2c1)C(Cc1ccc(O)cc1)NC(=O)c1cc2ccccc2cc1-3 (configuration not stated),.,0.6,.,-1.3,.,-3.5,.
CCOc1ccc(S(=O)(=O)NCCC(=O)NCC(c2ccc(OC)cc2)N2CCOCC2)cc1 (configuration not stated),.,51.4*,.,0.9,.,11.6,-8.1
Cc1ccc(NC(=O)CS(=O)CC(=O)NCCCc2ccccc2)cc1Cl (configuration not stated),-5.0,41.0*,-0.3,-1.1,-8.0,1.6,17.4
CCOC(=O)c1[nH]c(C)c(C(=O)Nc2ccc3c(c2)OCCO3)c1C,0.0,29.7,4.5,-0.2,3.5,-7.2,.
COc1ccc2c(c1OC)C(=O)OC2N1C(=O)CC[C@H]1C(=O)Nc1ccc2c(c1)OCO2 (some centres not stated),2.4,44.2*,-7.4,4.7,-4.0,3.8,-2.9
Cc1ccc(/C=N/NC(=O)c2n[nH]c3c2CCCC3)cc1,-5.0,20.4,3.8,4.7,-13.6,6.4,.
CC(C)(C)c1ccc(CC(=O)N2CCC2(C)C(=O)NS(=O)(=O)c2ccc(Cl)cc2)cc1 (configuration not stated),.,3.0,.,0.8,.,-0.4,.
CCN(CC(=O)Nc1ccc2c(c1)OCCO2)C(=O)C(C)Oc1ccc(F)cc1 (configuration not stated),.,14.6,.,-0.1,.,-5.0,.
SMILES,SENP8 block-1,SENP8 block-2,SENP7 block,SENP1 inh,SENP6 inh,NRP1-CendR mod,SENP8 inh conf
COc1ccccc1Cc1c(-c2ccc(C#N)cc2)nc2c(C)cc(Br)cn12,.,-161.5,.,4.7,.,-17.8,.
Cc1cccc(C(O)c2ncc(-c3ccc(C(F)(F)F)cc3)[nH]2)c1C (configuration not stated),.,9.1,.,-0.6,.,11.6,.
Cn1cccc1C(=O)Nc1ccc(Cl)c(S(=O)(=O)N2CCCCC2)c1,10.9,-19.9,-3.4,-1.6,-2.3,-2.2,.
Cc1[nH][nH]c(=O)c1C(c1ccc(-c2ccc(F)cc2)o1)c1c(C)[nH][nH]c1=O,2.7,75.0*,-0.7,0.1,13.5,-3.7,72.0*
CC(C)C(=O)NS(=O)(=O)c1ccc(N)cc1,-2.3,46.9*,1.2,2.3,1.2,12.2,10.9
O=C(Nc1cccnc1)C1Cc2c(-c3ccco3)ccnc2O1 (configuration not stated),.,16.8,.,1.5,.,-2.4,.
CCOc1cc(C(=S)N2CCOCC2)cc(Br)c1OS(=O)(=O)c1ccccc1,6.2,41.6*,-5.6,1.1,-7.6,-2.2,65.7*
Cc1[nH][nH]c(=O)c1C(c1ccc(-c2ccc(Cl)c(Cl)c2)o1)c1c(C)[nH][nH]c1=O,5.8,73.7*,-4.4,0.0,23.7,-17.1,62.9*
CCOC(=O)c1[nH]c2ccc(OC)cc2c1NC(=O)c1ccc2c(c1)OCO2,-12.1,-117.9,-9.0,0.9,-7.9,2.7,.
CC1CN(C(=O)COC(=O)c2cc(=O)[nH]c3ccccc23)CC(C)O1 (configuration not stated),.,-26.5,.,2.1,.,-2.7,.
COc1ccc(S(=O)(=O)N2CCOCC2)cc1NC(=O)C1CC(=O)N(c2ccc3c(c2)OCCO3)C1 (configuration not stated),.,23.8,.,0.9,.,4.8,.
COc1ccc(CCC(C)NC2CCCCCCC2)cc1 (configuration not stated),-3.2,49.1*,1.0,1.5,-53.3,2.9,-7.4
Cn1c(=O)c2c(nc(Br)n2C)n(C)c1=O,-4.9,40.6*,-2.4,-1.1,-5.1,0.5,0.2
COC(=O)C1SCCN1S(=O)(=O)c1ccc(Cl)cc1 (configuration not stated),-10.8,42.2*,-2.9,1.4,-2.2,-0.3,12.1
Cc1noc(NS(=O)(=O)c2ccc(N/C=C\C(=O)c3ccc(Br)cc3)cc2)c1C,-12.5,-56.9,-11.4,-53.6,-13.2,-14.1,.
